Measured values from ChEMBL document CHEMBL1137764, “Design, synthesis, antibacterial activity and physicochemical parameters of novel N-4-piperazinyl derivatives of norfloxacin” (Bioorg Med Chem, 2009).
Converted amounts (≈) assume the structure as drawn.

What was measured:
[1] = tested on: Pseudomonas aeruginosa; experiment: Antimicrobial activity against Pseudomonas aeruginosa at 64 ug/ml after 24 hrs by agar diffusion technique; type: functional; settings: read-out: DIZ
Summary of the method: (§1)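 Strains came from a university microbiology department. Inocula were 10⁶ CFU/mL. Mueller-Hinton agar was seeded with culture, poured 3–4 mm thick, and 10 mm cups were bored. Compounds were dissolved in DMF (10 mg/mL stock), diluted, and the solution was placed in the cups. Plates were incubated at 37 °C overnight. Inhibition zone diameter (mm) was read at 24 h.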

[2] = tested on: Pseudomonas aeruginosa; experiment: Antimicrobial activity against Pseudomonas aeruginosa at 512 ug/ml after 24 hrs by agar diffusion technique; type: functional; settings: read-out: DIZ; summary of the method: as §1
[3] = tested on: Pseudomonas aeruginosa; experiment: Antimicrobial activity against Pseudomonas aeruginosa after 24 hrs by agar diffusion technique; type: functional; settings: for MIC: Pseudomonas aeruginosa, 24 h
Summary of the method: (§2)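 Agar cup diffusion on Mueller-Hinton agar seeded from 10⁶ CFU/mL suspensions, with 10 mm cups in a 3–4 mm layer. Compounds were in DMF (10 mg/mL stock) at several concentrations. Plates were incubated at 37 °C and zones measured after 24 h. MIC was taken as the intercept of the plot of log concentration against inhibition zone diameter.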

[4] = tested on: Escherichia coli; experiment: Antimicrobial activity against Escherichia coli at 16 ug/ml after 24 hrs by agar diffusion technique; type: functional; settings: read-out: DIZ; summary of the method: as §1
[5] = tested on: Escherichia coli; experiment: Antimicrobial activity against Escherichia coli at 4 ug/ml after 24 hrs by agar diffusion technique; type: functional; settings: read-out: DIZ; summary of the method: as §1
[6] = tested on: Escherichia coli; experiment: Antimicrobial activity against Escherichia coli after 24 hrs by agar diffusion technique; type: functional; settings: for MIC: Escherichia coli, 24 h; summary of the method: as §2
[7] = tested on: Klebsiella pneumoniae; experiment: Antimicrobial activity against Klebsiella pneumoniae at 16 ug/ml after 24 hrs by agar diffusion technique; type: functional; settings: read-out: DIZ; summary of the method: as §1
[8] = tested on: Staphylococcus aureus; experiment: Antimicrobial activity against Staphylococcus aureus at 512 ug/ml after 24 hrs by agar diffusion technique; type: functional; settings: read-out: DIZ; summary of the method: as §1
[9] = tested on: Klebsiella pneumoniae; experiment: Antimicrobial activity against Klebsiella pneumoniae at 64 ug/ml after 24 hrs by agar diffusion technique; type: functional; settings: read-out: DIZ; summary of the method: as §1
[10] = Octanol-phosphate buffer partition coefficient, log D at pH 7.4 by spectrophotometry; type: physicochemical
Summary of the method: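 Shake-flask method. A 0.2 mg/mL stock was diluted into pH 7.4 phosphate buffer and mixed with an equal volume of n-octanol, phases mutually presaturated and protected from light. Samples were vortexed 3 min, then shaken 5 h at 25 °C. Both phases were assayed by UV at 270–280 nm. D is the molar concentration ratio, octanol to aqueous.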

[11] = tested on: Escherichia coli; experiment: Antimicrobial activity against Escherichia coli at 128 ug/ml after 24 hrs by agar diffusion technique; type: functional; settings: read-out: DIZ; summary of the method: as §1
[12] = tested on: Pseudomonas aeruginosa; experiment: Antimicrobial activity against Pseudomonas aeruginosa at 128 ug/ml after 24 hrs by agar diffusion technique; type: functional; settings: read-out: DIZ; summary of the method: as §1
[13] = tested on: Staphylococcus aureus; experiment: Antimicrobial activity against Staphylococcus aureus after 24 hrs by agar diffusion technique; type: functional; settings: for MIC: Staphylococcus aureus, 24 h; summary of the method: as §2
[14] = tested on: Escherichia coli; experiment: Antimicrobial activity against Escherichia coli at 512 ug/ml after 24 hrs by agar diffusion technique; type: functional; settings: read-out: DIZ; summary of the method: as §1
[15] = tested on: Pseudomonas aeruginosa; experiment: Antimicrobial activity against Pseudomonas aeruginosa at 4 ug/ml after 24 hrs by agar diffusion technique; type: functional; settings: read-out: DIZ; summary of the method: as §1
[16] = tested on: Staphylococcus aureus; experiment: Antimicrobial activity against Staphylococcus aureus at 4 ug/ml after 24 hrs by agar diffusion technique; type: functional; settings: read-out: DIZ; summary of the method: as §1
[17] = tested on: Klebsiella pneumoniae; experiment: Antimicrobial activity against Klebsiella pneumoniae after 24 hrs by agar diffusion technique; type: functional; settings: for MIC: Klebsiella pneumoniae, 24 h; summary of the method: as §2
[18] = tested on: Pseudomonas aeruginosa; experiment: Antimicrobial activity against Pseudomonas aeruginosa at 16 ug/ml after 24 hrs by agar diffusion technique; type: functional; settings: read-out: DIZ; summary of the method: as §1
[19] = tested on: Staphylococcus aureus; experiment: Antimicrobial activity against Staphylococcus aureus at 16 ug/ml after 24 hrs by agar diffusion technique; type: functional; settings: read-out: DIZ; summary of the method: as §1
[20] = tested on: Klebsiella pneumoniae; experiment: Antimicrobial activity against Klebsiella pneumoniae at 128 ug/ml after 24 hrs by agar diffusion technique; type: functional; settings: read-out: DIZ; summary of the method: as §1
[21] = tested on: Escherichia coli; experiment: Antimicrobial activity against Escherichia coli at 64 ug/ml after 24 hrs by agar diffusion technique; type: functional; settings: read-out: DIZ; summary of the method: as §1
[22] = tested on: Staphylococcus aureus; experiment: Antimicrobial activity against Staphylococcus aureus at 64 ug/ml after 24 hrs by agar diffusion technique; type: functional; settings: read-out: DIZ; summary of the method: as §1
[23] = tested on: Klebsiella pneumoniae; experiment: Antimicrobial activity against Klebsiella pneumoniae at 4 ug/ml after 24 hrs by agar diffusion technique; type: functional; settings: read-out: DIZ; summary of the method: as §1
[24] = tested on: Staphylococcus aureus; experiment: Antimicrobial activity against Staphylococcus aureus at 128 ug/ml after 24 hrs by agar diffusion technique; type: functional; settings: read-out: DIZ; summary of the method: as §1
[25] = tested on: Klebsiella pneumoniae; experiment: Antimicrobial activity against Klebsiella pneumoniae at 512 ug/ml after 24 hrs by agar diffusion technique; type: functional; settings: read-out: DIZ; summary of the method: as §1

## CCn1cc(C(=O)O)c(=O)c2cc(F)c(N3CCN(Cn4cnc5ccccc54)CC3)cc21
[1]
  zone of inhibition at 64 µg/mL: 0 mm
[2]
  zone of inhibition at 512 µg/mL: 15 mm
[3]
  logMIC: 2.11
  MIC: 128 µg/mL (≈ 285 µM)
[4]
  zone of inhibition at 16 µg/mL: 3 mm
[5]
  zone of inhibition at 4 µg/mL: 0 mm
[6]
  logMIC: 0.6
  MIC: 4 µg/mL (≈ 8.9 µM)
[7]
  zone of inhibition at 16 µg/mL: 0 mm
[8]
  zone of inhibition at 512 µg/mL: 3 mm
[9]
  zone of inhibition at 64 µg/mL: 3 mm
[10]
  logD: -0.043
[11]
  zone of inhibition at 128 µg/mL: 7 mm
[12]
  zone of inhibition at 128 µg/mL: 0 mm
[13]
  logMIC: 2.11
  MIC: 128 µg/mL (≈ 285 µM)
[14]
  zone of inhibition at 512 µg/mL: 10 mm
[15]
  zone of inhibition at 4 µg/mL: 0 mm
[16]
  zone of inhibition at 4 µg/mL: 0 mm
[17]
  logMIC: 1.15
  MIC: 14 µg/mL (≈ 31.1 µM)
[18]
  zone of inhibition at 16 µg/mL: 0 mm
[19]
  zone of inhibition at 16 µg/mL: 0 mm
[20]
  zone of inhibition at 128 µg/mL: 8 mm
[21]
  zone of inhibition at 64 µg/mL: 6 mm
[22]
  zone of inhibition at 64 µg/mL: 0 mm
[23]
  zone of inhibition at 4 µg/mL: 0 mm
[24]
  zone of inhibition at 128 µg/mL: 0 mm
[25]
  zone of inhibition at 512 µg/mL: 20 mm

## CCn1cc(C(=O)O)c(=O)c2cc(F)c(N3CCNCC3)cc21 [NORFLOXACIN]
[1]
  zone of inhibition at 64 µg/mL: 5 mm
[2]
  zone of inhibition at 512 µg/mL: 20 mm
[3]
  logMIC: 0.95
  MIC: 9 µg/mL (≈ 28.2 µM)
[4]
  zone of inhibition at 16 µg/mL: 0 mm
[5]
  zone of inhibition at 4 µg/mL: 0 mm
[6]
  logMIC: 1.45
  MIC: 14 µg/mL (≈ 43.8 µM)
[7]
  zone of inhibition at 16 µg/mL: 0 mm
[8]
  zone of inhibition at 512 µg/mL: 20 mm
[9]
  zone of inhibition at 64 µg/mL: 5 mm
[10]
  logD: -0.41
[11]
  zone of inhibition at 128 µg/mL: 6 mm
[12]
  zone of inhibition at 128 µg/mL: 15 mm
[13]
  logMIC: 1.81
  MIC: 64 µg/mL (≈ 200 µM)
[14]
  zone of inhibition at 512 µg/mL: 19 mm
[15]
  zone of inhibition at 4 µg/mL: 0 mm
[16]
  zone of inhibition at 4 µg/mL: 0 mm
[17]
  logMIC: 0
  MIC: 8 µg/mL (≈ 25.1 µM)
[18]
  zone of inhibition at 16 µg/mL: 2 mm
[19]
  zone of inhibition at 16 µg/mL: 0 mm
[20]
  zone of inhibition at 128 µg/mL: 8 mm
[21]
  zone of inhibition at 64 µg/mL: 4 mm
[22]
  zone of inhibition at 64 µg/mL: 0 mm
[23]
  zone of inhibition at 4 µg/mL: 0 mm
[24]
  zone of inhibition at 128 µg/mL: 3 mm
[25]
  zone of inhibition at 512 µg/mL: 12 mm

## CCn1cc(C(=O)O)c(=O)c2cc(F)c(N3CC[N+](CCO)(CCO)CC3)cc21.[Br-]
[1]
  zone of inhibition at 64 µg/mL: 0 mm
[2]
  zone of inhibition at 512 µg/mL: 0 mm
[3]
  logMIC: 2.71
  MIC: > 512 µg/mL
[4]
  zone of inhibition at 16 µg/mL: 4 mm
[5]
  zone of inhibition at 4 µg/mL: 0 mm
[6]
  logMIC: 0.6
  MIC: 4 µg/mL
[7]
  zone of inhibition at 16 µg/mL: 0 mm
[8]
  zone of inhibition at 512 µg/mL: 14 mm
[9]
  zone of inhibition at 64 µg/mL: 4 mm
[10]
  logD: 0.158
[11]
  zone of inhibition at 128 µg/mL: 9 mm
[12]
  zone of inhibition at 128 µg/mL: 0 mm
[13]
  logMIC: 2.11
  MIC: 128 µg/mL
[14]
  zone of inhibition at 512 µg/mL: 12 mm
[15]
  zone of inhibition at 4 µg/mL: 0 mm
[16]
  zone of inhibition at 4 µg/mL: 0 mm
[17]
  logMIC: 1
  MIC: 10 µg/mL
[18]
  zone of inhibition at 16 µg/mL: 0 mm
[19]
  zone of inhibition at 16 µg/mL: 0 mm
[20]
  zone of inhibition at 128 µg/mL: 5 mm
[21]
  zone of inhibition at 64 µg/mL: 7 mm
[22]
  zone of inhibition at 64 µg/mL: 0 mm
[23]
  zone of inhibition at 4 µg/mL: 0 mm
[24]
  zone of inhibition at 128 µg/mL: 0 mm
[25]
  zone of inhibition at 512 µg/mL: 11 mm
